Results as given in ChEMBL document CHEMBL1138497, “Design and synthesis of small molecule glycerol 3-phosphate acyltransferase inhibitors” (J Med Chem, 2009).
pIC50: −log10 of the molar value.

Assay: Inhibition of mitochondrial glycerol 3-phosphate acyltransferase by liquid scintillation counting
Procedure, shortened: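 Mitochondrial GPAT preparation added to start reaction in mixture of 14C-labelled glycerol 3-phosphate and palmitoyl-CoA with a range of inhibitor concentrations; acylation quantified by scintillation counting. Triplicate points; IC50 taken as inhibitor level giving 50% of activity seen with DMSO vehicle alone.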
With `O=C(O)c1ccccc1NS(=O)(=O)c1ccccc1` the pIC50 was 3.84. `O=C(O)c1ccccc1NS(=O)(=O)c1ccc(Cl)cc1` gave a pIC50 of 3.97. Compound `CCCCCCCCCCCCCCCCS(=O)(=O)Nc1ccccc1C(=O)O` has a pIC50 of 4.74. For `CCCCCCCCS(=O)(=O)Nc1ccc(O)cc1C(=O)O`, the pIC50 was 3.94. `CCCCCCCCS(=O)(=O)Nc1ccc(F)cc1C(=O)O` showed a pIC50 of 4.05. `CCCCCCCCCS(=O)(=O)Nc1ccc(C(=O)O)cc1` showed a pIC50 of 4.05. In the case of `CCCCCS(=O)(=O)NCc1cccc(C(=O)O)c1`, the pIC50 was 3.51. `CCCCCS(=O)(=O)NCc1ccc(C(=O)O)cc1` gave a pIC50 of 3.60. Work on `CCCCCCCCCS(=O)(=O)NCc1cccc(C(=O)O)c1` yielded a pIC50 of 4.08. With `CCCCCS(=O)(=O)NCc1ccccc1C(=O)O` the pIC50 was 3.66. With `O=C(O)c1cccc(NS(=O)(=O)CCc2ccccc2)c1` the pIC50 was 3.79. In the case of `CCCCCCCCCS(=O)(=O)Nc1ccccc1C(=O)O`, the pIC50 was 4.61. `O=C(O)c1ccccc1NS(=O)(=O)Cc1ccccc1` gave a pIC50 of 3.85. For `O=C(O)c1ccccc1NS(=O)(=O)CCc1ccccc1`, the pIC50 was 3.82. For `CCCCCCCCS(=O)(=O)Nc1ccc(P(=O)(O)O)cc1`, the pIC50 was 4.02. Compound `CCCCCCCCCS(=O)(=O)NCc1ccccc1C(=O)O` has a pIC50 of 4.18. In the case of `CCCCCS(=O)(=O)Nc1ccc(CP(=O)(O)O)cc1`, the pIC50 was 3.83. Work on `O=C(O)c1cccc(NS(=O)(=O)c2ccccc2)c1` yielded a pIC50 of 3.86. Work on `O=C(O)c1cccc(NS(=O)(=O)c2ccc(Cl)cc2)c1` yielded a pIC50 of 4.12. Work on `CCCCCCCCS(=O)(=O)Nc1cccc(P(=O)(O)O)c1` yielded a pIC50 of 4.14. In the case of `CCCCCCCCS(=O)(=O)Nc1ccccc1P(=O)(O)O`, the pIC50 was 4.13. With `CS(=O)(=O)Nc1ccccc1C(=O)O` the pIC50 was 3.88. `O=C(O)c1ccc(NS(=O)(=O)Cc2ccccc2)cc1` showed a pIC50 of 3.66. With `O=C(O)c1ccc(NS(=O)(=O)CCc2ccccc2)cc1` the pIC50 was 3.69. In the case of `O=C(O)c1cccc(NS(=O)(=O)Cc2ccccc2)c1`, the pIC50 was 3.75. `CCCCCCCCCS(=O)(=O)Nc1ccccc1CP(=O)(O)O` gave a pIC50 of 4.09. Compound `O=C(O)c1ccc(NS(=O)(=O)c2ccc(Cl)cc2)cc1` has a pIC50 of 3.97. `CCCCCS(=O)(=O)Nc1cccc(CP(=O)(O)O)c1` gave a pIC50 of 3.85. In the case of `CCCCCCCCCS(=O)(=O)Nc1ccc(CP(=O)(O)O)cc1`, the pIC50 was 4.09. In the case of `CCCCCCCCCS(=O)(=O)Nc1cccc(CP(=O)(O)O)c1`, the pIC50 was 4.20. In the case of `CCCCCS(=O)(=O)Nc1ccccc1CP(=O)(O)O`, the pIC50 was 3.89. Work on `CCCCCCCCCS(=O)(=O)Nc1cccc(C(=O)O)c1` yielded a pIC50 of 4.13. Compound `CCCCCCCCCCCCCCS(=O)(=O)Nc1ccccc1C(=O)O` has a pIC50 of 4.76. `CCCCCCCCCS(=O)(=O)Nc1ccc(Cl)cc1C(=O)O` showed a pIC50 of 4.50. In the case of `CCCCCCCCCS(=O)(=O)NCc1ccc(C(=O)O)cc1`, the pIC50 was 3.89. `O=C(O)c1ccc(NS(=O)(=O)c2ccccc2)cc1` showed a pIC50 of 3.82.
